Assay outcomes (PubChem BioAssay)
The list is not random: actives were taken first. Their share in the collection is about 3%.
rRNA inh HTS: inhibits bacterial ribosomal RNA function over humanized ribosomes; E. coli WT GFP vs humanized-ribosome RFP mutants, fluorescence, 24 h; active compounds read low; DMSO median 0, no signal -100; GFP signal change (wild-type ribosome), % (no concentration beside the values); hit rate 1.6% among 350,000; AID 720706;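 active = significant combined selectivity score with lowered wild-type GFP, culture density cut under 30%, mutant RFP and density less affected; inactive = any of these conditions unmet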
C2C12 statin: suppressors of simvastatin-induced myotoxicity in C2C12 myotubes; rescue of ATP level, % at 7.49 µM; AID 602340; hit rate 0.78% among 330,000; ATP luminescence, 48 h; scaled: DMSO 0, geranylgeraniol control 100;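 active = mean ATP rescue above about 67%, or every replicate alone reaching that limit, limit read from the data, passing the limit was not always enough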;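 also: myotubes were challenged with 10 µM simvastatin during compound exposure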
Cneo AK release: Cryptococcus neoformans lysis via adenylate kinase release; C. neoformans lysis, adenylate kinase release luminescence, 4 h; normalised: neutral wells 0, clomiphene wells 100; lysis activity, % at 15 µM; hit rate 0.2% among 360,000; AID 651654;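 active = mean lysis activity across replicates of at least 80%, whatever share of replicates individually reach that level; inactive = mean lysis activity below 80%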
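Signal: Adenylate kinase release luminescence | Assay system: Log-phase Cryptococcus neoformans yeast cells | Input: Cells at 5 × 10^6 per mL | Buffer or medium: Fresh YPD growth medium | Compound: Single dose | Schedule: Static 4 h at 37 °C with compound, 1 h detection | Controls: Clomiphene | Read-out: Luminescence rise reflecting yeast cell lysis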
S100A4 inh HTS: S100A4-myosin IIA interaction inhibition; P26447; S100A4/TAMRA-MyoIIA peptide fluorescence polarization; inhibition, % at 10.7 µM; hit rate 0.14% among 360,000; AID 652163;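 active = mean inhibition of at least 70% across replicates, with every replicate also reaching that level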
Target sequence (P26447 whole entry, looked up): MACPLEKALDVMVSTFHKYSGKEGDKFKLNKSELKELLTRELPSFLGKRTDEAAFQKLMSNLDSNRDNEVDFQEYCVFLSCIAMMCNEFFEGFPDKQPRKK
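System – human S100A4 monomer protein, biochemical binding assay · Buffer or medium – Calcium-containing HEPES buffer, pH 7.2 · Timing – 5 min between mix addition and reading · Also added – TAMRA-labelled myosin IIA heavy-chain peptide probe, 5 nM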
SIRT5 inh: sirtuin-5 (human) deacylase inhibition | hit rate 1.1% among 330,000 | Q9NXA8 | inhibition, % at 15 µM | Purified SirT5, succinyl-peptide AMC, trypsin-coupled fluorescence; in the data active = inhibition above about 15%
Target sequence (Q9NXA8 whole entry, looked up): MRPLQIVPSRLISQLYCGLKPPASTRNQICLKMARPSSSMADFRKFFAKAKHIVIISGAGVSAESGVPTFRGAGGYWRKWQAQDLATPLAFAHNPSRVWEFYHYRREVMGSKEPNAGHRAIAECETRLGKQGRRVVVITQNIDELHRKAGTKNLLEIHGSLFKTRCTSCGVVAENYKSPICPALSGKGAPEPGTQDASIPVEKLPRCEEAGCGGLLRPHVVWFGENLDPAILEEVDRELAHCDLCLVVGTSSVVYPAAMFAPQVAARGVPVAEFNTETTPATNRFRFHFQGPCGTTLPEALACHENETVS
PGC1a acetyl inh: PGC1a acetylation modulation, inhibitor mode | U2OS PGC1a acetylation, AlphaScreen anti-acetyl-lysine; with virally co-expressed GCN5 acetyltransferase | inhibition, % at 15.6 µM | hit rate 0.17% among 350,000;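 active = every replicate shows inhibition of at least 40%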;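 also: 0% = neutral control wells and 100% = positive control wells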
Starred values were filed as active, the others as inactive.

How did COC(=O)C1=C(C)NC(=O)CC1c1cc(Br)ccc1F (stereo not drawn) do in these assays?
C2C12 statin: 111*; Cneo AK release: -3; PGC1a acetyl inh: -1

Results for O=C(O)c1ccc(-c2ccc(/C=c3/sc4nc5ccccc5n4c3=O)o2)cc1Cl ?
rRNA inh HTS: 8; S100A4 inh HTS: 32; SIRT5 inh: 24*

Results for Cc1ccc(N=C2NC(=O)/C(=C/c3cccn3C)S2)cc1C ?
rRNA inh HTS: 2; Cneo AK release: -2; S100A4 inh HTS: -1; SIRT5 inh: 0; PGC1a acetyl inh: 4

How did COCCCNC1=C(Cl)C(=O)c2ccccc2C1=O do in these assays?
rRNA inh HTS: -40*; Cneo AK release: -2; S100A4 inh HTS: -3; SIRT5 inh: 0; PGC1a acetyl inh: 5

What do the screens show for `O=C(COc1ccc2ccccc2c1Br)N1CCCC1`?
rRNA inh HTS: -26*; Cneo AK release: 0; S100A4 inh HTS: -12; SIRT5 inh: 3; PGC1a acetyl inh: 2

What do the screens show for `Cn1c(SCc2nc(-c3ccc(Br)cc3)no2)nnc1-c1ccco1`?
C2C12 statin: 2; Cneo AK release: 0; PGC1a acetyl inh: 0

How did C[C@H](CO)N1C[C@H](C)[C@@H](CN(C)S(=O)(=O)c2ccc(Cl)cc2)Oc2c(NC(=O)Nc3ccc(C(F)(F)F)cc3)cccc2C1=O do in these assays?
rRNA inh HTS: 0; C2C12 statin: 102*; Cneo AK release: 0; S100A4 inh HTS: 5; SIRT5 inh: -1; PGC1a acetyl inh: -2

What do the screens show for `CC(NC(=O)C1CC=CCC1C(=O)O)C1CC2CCC1C2` (stereo not drawn)?
C2C12 statin: 98*; Cneo AK release: 2; PGC1a acetyl inh: 0

How did C[C@@H]1CN([C@@H](C)CO)C(=O)c2cc(NS(=O)(=O)c3ccccc3)ccc2O[C@@H](C)CCCCO[C@@H]1CN(C)Cc1ccc(C(F)(F)F)cc1 do in these assays?
rRNA inh HTS: 2; Cneo AK release: -7; S100A4 inh HTS: 9; SIRT5 inh: 20*; PGC1a acetyl inh: -2

How did COc1ccc(N/N=C(\C#N)C(=O)NCCc2ccc(OC)c(OC)c2)cc1 do in these assays?
rRNA inh HTS: -38*; C2C12 statin: 23; S100A4 inh HTS: -3; SIRT5 inh: 0; PGC1a acetyl inh: 7

What do the screens show for `N#CC(C#N)=C1C=CC=CN1/C(=C\c1ccco1)C(=O)c1ccccc1`?
rRNA inh HTS: -31; S100A4 inh HTS: -3; SIRT5 inh: 5

How did C(=C\c1ccccc1)/C=N/N1CCN(Cc2ccccc2)CC1 do in these assays?
rRNA inh HTS: -25*; S100A4 inh HTS: -5; SIRT5 inh: -2; PGC1a acetyl inh: 6

What do the screens show for `CN(c1ccccc1)S(=O)(=O)c1cccc(NC(=O)c2ccncc2)c1`?
rRNA inh HTS: -15; S100A4 inh HTS: 0; SIRT5 inh: -2

How did CCc1nc2ccc(C(=O)N3CCN(C(C)=O)CC3)cn2c1N(CC)C(=O)NCCc1ccccc1 do in these assays?
rRNA inh HTS: 13; C2C12 statin: -4; Cneo AK release: 1; S100A4 inh HTS: -6; SIRT5 inh: -2

How did CN1C(=O)c2cc(NS(=O)(=O)c3ccc(F)cc3)ccc2OC[C@@H]2O[C@@H](CC(=O)O)CC[C@@H]21 do in these assays?
rRNA inh HTS: 5; C2C12 statin: -4; Cneo AK release: -5; S100A4 inh HTS: 2; SIRT5 inh: -11; PGC1a acetyl inh: 1

How did CO[C@H]1CN(C)C(=O)c2ccc(NC(=O)NC(C)C)cc2OC[C@H](C)N(C(=O)CC2CC2)C[C@H]1C do in these assays?
rRNA inh HTS: 3; C2C12 statin: -2; Cneo AK release: -5; S100A4 inh HTS: 5; SIRT5 inh: -1; PGC1a acetyl inh: 22

How did Cc1ccc(NC(=O)CCl)cc1S(=O)(=O)N1CCCCCC1 do in these assays?
rRNA inh HTS: -16*; S100A4 inh HTS: -9; SIRT5 inh: 4; PGC1a acetyl inh: -14

How did CCOc1ccccc1OCCOc1ccccc1CC do in these assays?
C2C12 statin: 128*; Cneo AK release: -3; PGC1a acetyl inh: -18
